Out of some 290,000 compounds screened, about 1,600 (0.55%) were called active. For the sample, actives were picked, then their nearest neighbours and some compounds at random. Unmarked numbers belong to inactive results.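 The calls were made as follows: active = inhibition above the mean of all tested compounds plus 3 SD, set per campaign (cut at about 35% in these data); inactive = the rest.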
Tested on: Hepatitis C virus NS3 helicase
Assay: HCV NS3 DNA unwinding blockers – biochemical, Cy5 molecular beacon fluorescence, primary screen (AID 1800);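 also: 0% = DMSO wells and 100% = thioflavine S control wells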
Conditions: at 10.9 µM, stronger effect = higher value
How it was run: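 Assay system – hepatitis C virus NS3 helicase domain fragment enzyme · Buffer or medium – MOPS pH 6.5, MgCl2, DTT, Tween20, BSA · Reagent – Cy5/quencher beacon DNA duplex and ATP to start · Compound – single 10.9 µM dose · Timing – 1 h at 25 °C · Technique – Cy5 beacon fluorescence read at start and 1 h · Measure – % inhibition of unwinding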

Row | SMILES | inhibition
1 | COc1ccc(/C=C2\SC(=S)N(CCC(=O)Nc3ccccn3)C2=O)cc1OC | -1.07%
2 | CC(C)=N/N=C1/NC(=O)C(Cc2ccccc2)S1 (stereo not given) | 12.1%
3 | COc1ccc(C2=NN(C(C)=O)C(c3ccccc3)C2)cc1 (stereo not given) | -3.52%
4 | CCCCOC(=O)Nc1nnc(CC(=O)NCc2ccccc2)s1 | 8.31%
5 | COc1cc(-c2nn3c(-c4cccc(C)c4)nnc3s2)cc(OC)c1OC | 12.9%
6 | O=C(c1ccc(F)cc1)n1c(=S)nc2ccccn21 | 12%
7 | COc1ccc(OC)c(-n2nnnc2SCC(=O)Nc2cc(C)ccc2OC)c1 | -1.59%
8 | O=C1c2ccccc2S(=O)(=O)N1Cc1c(F)cccc1Cl | 0.54%
9 | Cc1ccc(C)c(-n2c(SCC(=O)O)nc3sc4c(c3c2=O)CCCC4)c1 | 37.1% (active)
10 | Nc1ccc2nc3c(=O)[nH]c(=S)[nH]c3nc2c1 | 80.4% (active)
11 | Fc1ccc(-c2ccc(-c3nn4c(-c5ccco5)nnc4s3)o2)cc1 | 40.9% (active)
12 | COc1ccc(/C=C2\SC(=S)N(CCC(=O)Nc3cccc(C(=O)O)c3)C2=O)cc1OC | 61% (active)
13 | CCCn1c(C2CCCN2c2nc(-c3ccc(C)cc3)cs2)nc2cc(Cl)c(N3CCCCC3)cc21 (stereo not given) | 35.5%
14 | Cc1ccc(OCC(=O)c2cc(C)n(Cc3ccco3)c2C)c([N+](=O)[O-])n1 | 41.5% (active)
15 | O=C(CNc1cccc(S(=O)(=O)N2CCCCC2)c1)Nc1ccccc1F | -2.03%
16 | C=CCOc1cccc(C2C(C(=O)c3ccc(C)o3)=C(O)C(=O)N2CCCn2ccnc2)c1 (stereo not given) | -4.21%
17 | CCc1cc2c(=O)n(-c3ccccc3)c(SCC(=O)O)nc2s1 | 5.68%
18 | CCc1cccc(C)c1N1C(=O)CN(Cc2ccccc2)C1=S | -10.7%
19 | CCOc1ccccc1/C=c1\sc2nc(-c3ccco3)nn2c1=O | 27.9%
20 | COc1cc(/C=C2/C(=O)NN(c3cccc(Cl)c3)C2=O)cc(Br)c1O | 64.2% (active)
21 | CC(C)c1ccc(S(=O)(=O)N2CCN(C(=O)c3ccc(N4CCCC4)c([N+](=O)[O-])c3)CC2)cc1 | -8.12%
22 | O=C1N/C(=C/c2cccn2-c2ccccc2)C(=O)N1c1cccc(Cl)c1 | 43% (active)
23 | O=C(c1ccco1)N1CCN(C(=S)Nc2cc(F)cc(F)c2)CC1 | -5.92%

Row | SMILES | inhibition
24 | Cc1cccc(NC(=O)NC(=S)NC(=O)c2ccccc2)c1 | 7.16%
25 | CC(=O)N/N=C/c1cc2c(cc1[N+](=O)[O-])OCO2 | 3.66%
26 | C=CCn1c(=NC(=O)c2cccs2)sc2cc(NC(C)=O)ccc21 | -8.84%
27 | CN(CCc1ccccc1)c1ccc([N+](=O)[O-])cn1 | -0.4%
28 | Cc1cc(C)c(OCC(=O)N/N=C/c2ccco2)c(C)c1 | -4.49%
29 | O=C(O)c1cc(S(=O)(=O)NC2CCCc3ccccc32)ccc1O (stereo not given) | 7.44%
30 | COc1cc(C2CC(=O)N3CN(Cc4ccccc4)CSC3=C2C#N)ccc1OCc1ccccc1 (stereo not given) | 52.1% (active)
31 | CCC1C/C(=C/c2cccs2)C(=O)/C(=C/c2cccs2)C1 (stereo not given) | 44.1% (active)
32 | Cc1cc(S(=O)(=O)N2CCOCC2)ccc1OCC(=O)N1CCOCC1 | -4.99%
33 | CCc1noc(C)c1C(=O)N1CCCC(N2CCN(c3ccc(F)cc3)CC2)C1 (stereo not given) | 8.93%
34 | O=C(c1cccc(C(=O)N2CCN(c3ccc(F)cc3)CC2)c1)N1CCN(c2ccc(F)cc2)CC1 | -2.81%
35 | Cc1ccc(S(=O)(=O)NCCCn2ccnc2)cc1C(=O)NC(C)C | -0.51%
36 | COC(=O)COc1ccc2c(c1C)O/C(=C\c1ccco1)C2=O | 90.2% (active)
37 | Cc1occc1C(=O)N/N=C/c1ccc(-c2cccc([N+](=O)[O-])c2)o1 | 45.3% (active)
38 | CCN(CC)CCOc1ccc2c(c1)C(=NNC(=O)c1ccccn1)c1cc(OCCN(CC)CC)ccc1-2 | 41% (active)
39 | CCC(NC(=O)c1ccccc1NC(=O)c1ccccc1)C(=O)NNC(=O)CSc1nc2ccccc2o1 (stereo not given) | -3.35%
40 | c1ccc(-c2cc(-c3nnc4sc(-c5ccccn5)nn34)[nH]n2)cc1 | -7.42%
41 | CCCn1cc(S(=O)(=O)c2ccc(C)cc2)c(=O)c2cc(OCC)ccc21 | -5.21%
42 | O=C(CN1C(=O)S/C(=C\c2ccccc2Cl)C1=O)NC1C=CS(=O)(=O)C1 (stereo not given) | -23.6%
43 | CC1(C)NC(=O)N(CC(=O)Nc2cc(C(F)(F)F)cc(C(F)(F)F)c2)C1=O | -6.82%
44 | CCOCCCN(C)C1CCN(C(=O)c2oc3ccccc3c2NC(=O)COc2cccc(C)c2)CC1 | -20.2%
45 | COCn1c(C(O)c2ccccc2)cc2ccccc21 (stereo not given) | -4.17%
46 | COc1ccc(-c2cc(C(=O)N3CCN(Cc4ccc5c(c4)OCO5)CC3)on2)cc1OC | -19.4%

Row | SMILES | inhibition
47 | CCOC(=O)C1Sc2[nH]c(=O)sc2C(c2ccc(Cl)cc2)C1C(=O)OCC (stereo not given) | 17.4%
48 | Cc1ccc(S(=O)(=O)NCCC(c2ccccc2)c2ccccc2)cc1C(=O)O | 38.8% (active)
49 | COc1ccc(CNS(=O)(=O)c2ccc(NC(=O)N3CCCCC3)cc2)cc1 | -6.52%
50 | O=C1/C(=C\c2ccsc2)NC(=S)N1c1ccccc1 | 11%
51 | CCOc1ccc(C2C(C#N)=C(N)N(N(C)C)C3=C2C(=O)CCC3)cc1 (stereo not given) | 6.79%
52 | COCC(C)n1c(C)cc(C(=O)COc2ccc(C)nc2[N+](=O)[O-])c1C (stereo not given) | 2.44%
53 | COc1ccc(Cl)cc1NC(=O)CN(C)C(=O)CCCc1c[nH]c2ccccc12 | -11.3%
54 | CN(C(=O)COC(=O)c1cc(-c2ccco2)nc2ccccc12)C1CCS(=O)(=O)C1 (stereo not given) | 20.9%
55 | CC(C)(C)NC(=O)CSc1nnc(NC(=O)CCc2ccccc2)s1 | -6.73%
56 | CC1(C)CC(=O)c2c(n(S(=O)(=O)c3ccccc3)c3ccc(NS(=O)(=O)c4ccccc4)cc23)C1 | -3.21%
57 | CC(C)c1ccc(Nc2nnc(SCC(=O)c3nnc(-c4ccccc4)o3)s2)cc1 | 42.3% (active)
58 | COC(=O)c1cnn2c(C(F)(F)F)cc(-c3ccco3)nc12 | 18.2%
59 | COc1ccc(NC(=O)CCC(=O)Nc2cc(OC)c(NC(=O)c3ccco3)cc2OC)c(OC)c1 | 7.66%
60 | Cc1nc2nc(SCC(=O)NCc3ccco3)nn2c(C)c1Cc1ccccc1 | 2.25%
61 | O=C(CCCN1C(=O)/C(=C/c2ccco2)SC1=S)Nc1ccccc1 | 34.7%
62 | O=C(CCCN1C(=O)/C(=C\c2ccccc2)SC1=S)Nc1ccccc1O | -2.1%
63 | Nc1c(C(=O)c2cccs2)sc2nsc(SCCN3CCCCC3)c12 | -21.1%
64 | CNS(=O)(=O)c1cccc(C(=O)NCC2CCCCC2)c1 | -9.16%
65 | Cc1nnc(SCC(=O)N/N=C/c2cn(-c3ccccc3)nc2-c2ccc(F)cc2)n1-c1ccccc1 | -0.42%
66 | COc1ccc(/C=C(\NC(=O)c2ccc(OCC(C)C)cc2)C(=O)OCc2ccco2)cc1 | 43.7% (active)
67 | C/C(=C\c1ccco1)C1Nc2cccc3cccc(c23)N1 | 15%
68 | COc1nnc(-c2ccc(C)c(S(=O)(=O)N(C)C)c2)c2ccccc12 | -1.73%
69 | Cc1ccc(SC(CC(=O)c2ccc(C(C)(C)C)cc2)C(=O)O)cc1 (stereo not given) | 44.4% (active)

Row | SMILES | inhibition
70 | Cc1ccc(/C=C/C(=O)Nc2ccc([N+](=O)[O-])c(NC(=O)/C=C/c3ccc(C)o3)c2)o1 | 46.7% (active)
71 | COc1cc2ccccc2cc1C(=O)Nc1ccc(N2CCOCC2)cc1 | -2.47%
72 | COc1ccc(S(=O)(=O)N2CCSCC2)cc1 | 9.62%
73 | CC(=O)c1cccc(NC(=S)N2CCN(S(C)(=O)=O)CC2)c1 | -3.09%
74 | Cc1cs/c(=N\N=C\c2ccc(O)cc2)n1Cc1ccco1 | 3.43%
75 | O=C(CC1C(=O)NCCN1C(=O)c1ccc([N+](=O)[O-])cc1)Nc1cccc(Cl)c1 (stereo not given) | -5.86%
76 | O=C(CN1CCN(c2ccc(O)cc2)CC1)Nc1cc(S(=O)(=O)N2CCOCC2)ccc1Cl | 13.6%
77 | CCOC(=O)c1c(-c2ccccc2)oc2cc(Br)c(O)cc12 | -8.03%
78 | O=C(CSCc1ccccc1)Nc1ccccc1 | -0.15%
79 | CC(=O)c1ccc(N2CCN(S(=O)(=O)c3ccc4c(c3)CC(=O)N4C)CC2)cc1 | 26.3%
80 | Cc1ccc(Nc2ncnc3c2cnn3C)c(C)c1 | 5.11%
81 | O=C(CCc1ccccc1F)N1CCN(c2ccccc2)CC1 | 8.51%
82 | CCN(CC)C(=O)COc1coc(CN2CCN(Cc3ccccc3)CC2)cc1=O | -0.99%
83 | CC(=O)N1c2ccc(S(=O)(=O)N3CCCC(C(=O)Nc4ccc(C)cc4C)C3)cc2CC1C (stereo not given) | -18.4%
84 | Cc1ccc(-c2nn(-c3ccccc3)cc2/C=N/NC(=O)c2ccc3c(c2)OCO3)cc1 | 3.37%
85 | Cc1ccc(Nc2nnc(SCc3ccccc3)s2)cc1 | -1.63%
86 | COc1ccc(S(=O)(=O)NCC(=O)NC2CC2)cc1OC | 22.6%
87 | CCNC(=O)CC1C(=O)N(c2ccc(OC)cc2)C(=O)N1CCOC (stereo not given) | 1.88%
88 | O=C(N/N=C/c1ccco1)c1csc2c1CCCC2 | 42.9% (active)
89 | CCC(C)NC(=O)C1c2ccccc2C(=O)N1Cc1ccccc1 (stereo not given) | -11.1%
90 | Cc1c(NC(=O)Nc2cccc([N+](=O)[O-])c2)c(=O)n(-c2ccccc2)n1C | 4.3%
